The target of the test is Protein kinase C (PKC) (Homo sapiens) (UniProt O94806+P41743+P17252+P05129+Q05655+P05771+Q05513+Q02156+P24723+Q15139+Q04759). Briefly: Synergistic activation of PKC in human U1 cells infected with latent HIV-1 assessed as reversal of HIV-1 latency by measuring increase in p24 antigen level at 50 nM incubated for 48 hrs in presence of 100 nM JQ1 by chemiluminescent enzyme immunoassay relative to compound alone. Format: cell-based. As to conditions: filed as activator. The procedure, abridged: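 U1 cells at 5 × 10^5 cells/ml incubated 48 h with test agent alone or plus 100 nm JQ1. Supernatant p24 antigen quantified by automated immunoassay. Fold reactivation computed versus the same agent without JQ1. Mean ± S.D. of three independent experiments.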

The structures appear in SMILES notation.

In the case of `CCCCCCCCCCc1ccc2c(c1)N(C)[C@@H](C(C)C)C(=O)N[C@H](CO)C2`, the fold change (FC) was found to be 4.5.
